RAM network inh: inhibitors of the yeast RAM network, primary screen, dse1pr::URA3 reporter, 5-FOA selection | S. cerevisiae dse1pr::URA3 reporter, 5-FOA growth OD615, 2 d; analog-sensitive cbk1-as2 kinase mutant strain | inhibition, % at 50 µM | actives 1.8% (n = 190,000);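 active = inhibition above a set limit, 3 SD over mean compound inhibition, cut at about 8.4% in these data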;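 also: 0% = DMSO-only wells with no growth and 100% = 10 µM 1-NA-PP1 full growth; inhibition rescues growth on 5-FOA so higher OD means more RAM inhibition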
BB579 growth dn: growth inhibitors of yeast BB579 in restrictive medium, primary screen, yeast lifespan-shortening project, S. cerevisiae | OD615, 48 h | inhibition, % at 10 µM | actives 0.51% (n = 140,000) | AID 804, 2007;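 active = inhibition above a set limit, 3 SD over the mean compound inhibition, cut at about 44% in these data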
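Detection: OD615 turbidity measurement; Material: Saccharomyces cerevisiae DeaD strain BB579, replicative lifespan model yeast; Timing: 48 h exposure, 30 °C; Doses: single 10 µM dose; Medium: CSMM-D restrictive synthetic medium containing dextrose (glucose); Controls: amphotericin B at 10 µg/mL as positive control.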
Yeast lifespan up: compounds extending yeast replicative lifespan, primary screen, S. cerevisiae, OD615; S. cerevisiae growth with nicotinamide; deaD strain in restrictive glucose medium; inhibition of the nicotinamide effect, % at 10 µM; AID 775, 2007; actives 0.68% (n = 130,000);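 active = inhibition above a set limit, placed 3 SD over the median of all compounds, cut at about 26% in these data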;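 also: 0% = nicotinamide-treated wells and 100% = cells grown without nicotinamide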
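assay system = DeaD-strain S. cerevisiae | buffer or medium = restrictive glucose medium | reagent = 1.5 mM nicotinamide | compound = 10 µM single point, 0.25% DMSO | incubation = 48 h compound exposure at 30 °C, humidified | signal = OD615 measurement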
WT yeast gro inh: growth inhibition of WT strain, primary screen, mitochondrial fusion inhibitor project, WT and mutant strains, chemical genetic; mitochondrial fusion phenotypic screen; inhibition, % at 10 µM; actives 2.1% (n = 190,000); in the data active = inhibition above about 58%; tested in S. cerevisiae
RAM efflux-def: 5-FOA growth of efflux-deficient control yeast, dose response, counter-screen for RAM network inhibitor project, S. cerevisiae, OD615; max inhibition, %; AID 1305, 2008; S. cerevisiae efflux-deficient reporter strain, 5-FOA growth OD615, 2 days; 1,200 tested, under 10 active; shares compounds with RAM network inh; call rule not given here;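 also: plate controls were vehicle for no effect and reference inhibitor for full effect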
Starred values were filed as active, the others as inactive; . = no result given. Compounds with a hit are over-represented: about 4.3% of the library has one in this group of screens.

SMILES | RAM network inh | BB579 growth dn | Yeast lifespan up | WT yeast gro inh | RAM efflux-def
CCCCn1nnc(NC(=O)c2ccc(-c3ccccc3[N+](=O)[O-])o2)n1 | 1.5 | . | . | 1.7 | .
Cn1c(O)c(C=Nc2ccc(Br)cc2)sc1=O | 2.8 | . | . | 4.4 | .
COc1ccccc1C(NC(=O)C1CCCCC1)c1c(O)ccc2ccccc12 (centres undefined) | 11.8* | -1.1 | -2.6 | 1.7 | 4.9
CN(Cc1ccno1)C(=O)CC1C(=O)NCCN1CC(c1ccccc1)c1ccccc1 (centres undefined) | 0.4 | . | . | 6.6 | .
COc1ccc(C2=C(CC(=O)O)C(=O)CC2)cc1 | 0.1 | -4.1 | -5.3 | 7.0 | .
COc1ccc(OC)c(NC(=O)CSCc2cnn(-c3ccccc3)c2-n2cccc2)c1 | 16.3* | -47.8 | 35.2 | 26.8 | 2.8
CCC/C=N/NC(=O)c1ccccc1O | 0.4 | . | . | -0.6 | .
Cc1cccc(NC(=S)NC2CCCCCC2)c1C | -1.6 | -31.5 | 0.3 | 67.2 | .
C=CCOC(=O)C1=C(C)NC(C)=C(C(=O)OCC=C)C1/C=C/c1ccccc1 | 15.1* | -40.2 | 5.9 | 50.3 | 5.5
CCN(Cc1ccccc1)S(=O)(=O)c1ccc(S(=O)(=O)N(Cc2ccccn2)Cc2ccco2)cc1 | 13.1* | -23.5 | -0.8 | 1.4 | 1.8
CCCNC(=S)Nc1ccc(Cl)cc1Cl | 0.4 | -17.0 | -1.7 | -0.6 | .
COc1ccc(CSCC(=O)Nc2ccc(S(=O)(=O)N3CCCCCC3)cc2)cc1 | 14.3* | -55.6 | 6.5 | 41.0 | 1.5
COc1cc(/C=C\C(=O)NCc2ccc3[nH]c(C)cc3c2)cc(OC)c1OC | 1.8 | -24.4 | -0.9 | 9.6 | .
COc1ccc2c(c1)CCc1c(C(=O)NCCc3ccc(OC)c(OC)c3)noc1-2 | 13.6* | -16.0 | -15.3 | -3.4 | 6.5
COc1cccc(NC(=O)C2CC(=O)N(C)C(=Nc3cccc(F)c3)S2)c1 (centres undefined) | 19.5* | -6.4 | -16.9 | -4.0 | 1.1
Cc1ccc(S(=O)(=O)CC(=O)Nc2ccc(Cl)cn2)cc1 | 4.0 | . | . | -0.8 | .
Cc1c(C(=O)NCCSCc2ccccc2Cl)cccc1[N+](=O)[O-] | 0.8 | -37.1 | -10.2 | 13.1 | .
COc1ccccc1/C=C1\SC(=S)N(CCC(=O)NC2=NCCS2)C1=O | 5.2 | -15.7 | 3.1 | 2.6 | .
Cc1ccccc1-c1nnn(CC(=O)Nc2ccc3c(c2)OCO3)n1 | 3.9 | . | . | 9.4 | .
Cc1ccc(NC(=O)c2oc3ccc(S(=O)(=O)N4CCC5(CC4)OCCO5)cc3c2C)cc1C | 12.4* | -44.5 | 14.3 | 12.9 | 1.4
CCN1CCN(C(=O)CCc2nnc(CCCCc3ccccc3)o2)[C@@H](C)C1=O | 1.4 | . | . | -21.2 | .
CC(C)[C@H](NS(=O)(=O)c1ccccc1)C(=O)OCC(=O)Nc1ccccc1Sc1ccccc1 | 14.9* | -24.4 | 10.6 | 44.0 | 5.6
CCOC(=O)c1cc(C#N)c(Oc2cccc(C(F)(F)F)c2)nc1-c1ccccc1 | 12.7* | -15.6 | 3.2 | 3.5 | 1.9
Cc1cc(C)c(OCCNC(=O)c2ccccc2Sc2ccccc2C#N)c(C)c1 | 19.7* | -34.8 | 2.5 | 24.5 | 4.6
Cc1cccc(CN2CCN(C(=O)CCc3nnc(C4CCCCC4)o3)CC2)c1 | -0.4 | . | . | -14.1 | .
SMILES | RAM network inh | BB579 growth dn | Yeast lifespan up | WT yeast gro inh | RAM efflux-def
O=C(CNS(=O)(=O)c1ccc2ccccc2c1)OCc1csc(-c2ccccc2)n1 | 14.1* | -60.0 | 1.7 | 38.7 | 2.6
O=C(CNS(=O)(=O)c1c(Cl)cccc1Cl)OCc1csc(-c2ccccc2)n1 | 12.7* | -27.6 | -2.0 | 20.4 | 0.6
Cc1ccc(NC(=O)CNC(=O)c2cccs2)cc1S(=O)(=O)Nc1ccc(Cl)cc1 | 11.9* | -25.2 | -0.6 | -1.4 | 2.5
CC1CCCCN1S(=O)(=O)c1ccc(S(=O)(=O)N(Cc2ccccc2)Cc2ccco2)cc1 (centres undefined) | 13.9* | -31.1 | . | 0.4 | 2.6
Cc1ccccc1OCCNC(=O)c1ccccc1Sc1ccccc1C#N | 14.1* | -0.4 | -13.2 | 12.2 | 1.6
O=C(c1ccncc1)N1CCN(c2ccc(F)cc2)CC1 | 1.3 | 0.0 | -14.2 | -2.9 | .
CC(C)(CNC(=S)NCCc1ccccc1)CNC(=S)NCCc1ccccc1 | 15.3* | 73.4* | -4.6 | 30.5 | 6.7
CC(C)n1c(Oc2ccc(F)cc2)nc2c1c(=O)n(C)c(=O)n2C | 2.4 | . | . | 3.9 | .
O=C(NC(=S)Nc1ccc(S(=O)(=O)Nc2nccs2)cc1)c1cccc(F)c1 | 5.8 | -23.0 | 10.0 | -2.6 | .
COc1ccc(/C=C/C(=O)CC(O)(c2ccccc2)C(F)(F)F)cc1 (centres undefined) | 1.7 | -21.4 | . | -2.8 | .
CCOC(=O)c1cc(-c2ccccc2)sc1NC(=O)C(C)OC(=O)c1cccnc1OCC (centres undefined) | 12.0* | -13.9 | 3.5 | -8.1 | 6.2
COc1ccc(Cn2nnnc2C(C(C)C)N(Cc2ccco2)Cc2cccs2)cc1 (centres undefined) | 12.1* | -12.6 | -0.5 | 1.8 | 3.6
Cc1ccsc1C(=O)C1CCCN(Cc2cc(F)ccc2-n2cccn2)C1 (centres undefined) | 2.8 | . | . | 14.3 | .
COc1ccc(COc2ccc(C3C(S(=O)(=O)c4ccccc4)CON3C)cc2OC)cc1 (centres undefined) | 3.4 | . | . | 3.0 | .
COc1ccccc1/C=C/C(=O)OCC(=O)Nc1ccccc1Sc1ccccc1 | 15.5* | -31.5 | -1.2 | 20.4 | 3.4
COC(=O)c1nn(-c2ccccc2)c(Cl)c1/C=N/OCc1ccc(Cl)cc1Cl | 16.8* | 12.9 | -1.9 | -3.3 | 4.1
COc1ccc(OCCOC(=O)c2nc3nccc(C)n3n2)cc1 | 2.4 | . | . | 4.4 | .
O=C(Nc1ccc(Br)cc1)c1cccc(S(=O)(=O)Nc2cnc3ccccc3c2)c1 | 15.2* | -21.3 | 4.3 | -23.3 | 2.2
CCOC(=O)C(C(=O)OCC)C(C(=O)OCC)N1CCOCC1 (centres undefined) | 1.2 | -47.8 | -2.4 | 37.9 | .
NNc1cc([N+](=O)[O-])cc2c1C(=O)N(Cc1ccccc1)S2=O (centres undefined) | 1.4 | . | . | -7.6 | .
Cc1ccccc1Cn1c(-c2cncs2)nc2ccccc21 | -0.1 | -70.9 | -7.7 | 39.3 | .
CCCCCCN(C(=O)CCCCCN1C(=O)NC(c2ccc(-c3ccccc3)cc2)C(C(=O)OCc2ccccc2)=C1C)C(C)C(=O)NCCCC (centres undefined) | 28.5* | -25.8 | 18.8 | -21.4 | 6.0
COC(=O)Cc1ccc(N(Cc2ccccc2F)S(=O)(=O)c2ccc(Cl)cc2)cc1 | 15.5* | -76.4 | 13.7 | 68.8* | 1.1
Cc1ccc(NC(=O)c2cc(C)n(-c3ccccc3)c2C)cc1 | 3.0 | -26.1 | -4.4 | 40.7 | .
Cc1ccc(S(=O)(=O)Cn2nnnc2CN(Cc2ccco2)Cc2cccs2)cc1 | 11.8* | -49.2 | 1.6 | 36.6 | 1.8
Cc1cccc(NC(=O)C2CCCN2C(=O)Oc2ccccc2)c1C (centres undefined) | 12.3* | -3.0 | . | -16.3 | 1.1
O=C(/C=C/c1ccc(OCc2ccccc2)c(OCc2ccccc2)c1)c1cccnc1 | 13.8* | -20.4 | 4.8 | 0.3 | 5.8

Assay outcomes deposited in PubChem by SRMLSC.
